# Data: article PMC4073661 (Journal of Natural Products, 2014)
# “Also recorded” adds a separate entry of the source.
# Legend:
# [1] = system: P-388 murine lymphocytic leukemia cells; details: cited from earlier work
# [2] = system: KB cells; details: cited from earlier work
# [3] = system: HT-29 cells implanted in immunodeficient NCr nu/nu mice; assay: In vivo hollow fiber assay
# Method in brief: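 Eight- to nine-week-old mice carrying HT-29 cells in hollow fibers received ip doses once daily on days 3–6 after implantation. Vehicle was diluted with water to 13% DMSO and 25% Cremophor; paclitaxel 5 mg/kg was the positive control. Body weight was recorded daily. Fibers were retrieved on day 7 for modified MTT. Net growth (day 7 − day 0 absorbance) was expressed relative to vehicle; n = 6 control, 3 per treatment.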
# [4] = system: caspase-3; assay: Caspase-3 activation by Western blot; type: cell-based, human; details: 24 h incubation; 1, 5 and 10 μM; cleaved caspase-3 Western blot
# [5] = system: CCD-112CoN normal human colon cells; assay: Cytotoxicity against CCD-112CoN cells; type: cell-based
# Method in brief: (§1)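 Cell growth-inhibition screen with paclitaxel as positive control. Each measurement was run in triplicate, and each value is representative of two independent experiments. IC50 was calculated by nonlinear regression.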
# [6] = biological target: topo IIα (Homo sapiens, UniProt P11388); assay: Topoisomerase II assay; type: biochemical; details: 100 μM
# [7] = system: HT-29 human colon cancer cells; assay: Cytotoxicity against HT-29 cells; type: cell-based
# Method in brief: as §1
# [8] = system: SKW-3 chronic lymphoid leukemia cells; details: cited from earlier work
# [9] = system: MCF-7S human breast carcinoma; details: read-out: IC50, MCF-7S cell growth; cited from earlier work
# [10] = system: KB human epidermoid carcinoma; details: read-out: IC50, KB cell growth; cited from earlier work
# [11] = system: several human cancer cell lines; details: cited from earlier work
# [12] = system: a broad spectrum of normal and tumor cell lines; details: cited from earlier work
# [13] = system: topoisomerase; details: cited from earlier work
# [14] = system: HT-29 human colon cancer cell; details: 8-day treatment; cited from earlier work
# [15] = cited from earlier work
# Sequence of topo IIα (P11388 whole entry): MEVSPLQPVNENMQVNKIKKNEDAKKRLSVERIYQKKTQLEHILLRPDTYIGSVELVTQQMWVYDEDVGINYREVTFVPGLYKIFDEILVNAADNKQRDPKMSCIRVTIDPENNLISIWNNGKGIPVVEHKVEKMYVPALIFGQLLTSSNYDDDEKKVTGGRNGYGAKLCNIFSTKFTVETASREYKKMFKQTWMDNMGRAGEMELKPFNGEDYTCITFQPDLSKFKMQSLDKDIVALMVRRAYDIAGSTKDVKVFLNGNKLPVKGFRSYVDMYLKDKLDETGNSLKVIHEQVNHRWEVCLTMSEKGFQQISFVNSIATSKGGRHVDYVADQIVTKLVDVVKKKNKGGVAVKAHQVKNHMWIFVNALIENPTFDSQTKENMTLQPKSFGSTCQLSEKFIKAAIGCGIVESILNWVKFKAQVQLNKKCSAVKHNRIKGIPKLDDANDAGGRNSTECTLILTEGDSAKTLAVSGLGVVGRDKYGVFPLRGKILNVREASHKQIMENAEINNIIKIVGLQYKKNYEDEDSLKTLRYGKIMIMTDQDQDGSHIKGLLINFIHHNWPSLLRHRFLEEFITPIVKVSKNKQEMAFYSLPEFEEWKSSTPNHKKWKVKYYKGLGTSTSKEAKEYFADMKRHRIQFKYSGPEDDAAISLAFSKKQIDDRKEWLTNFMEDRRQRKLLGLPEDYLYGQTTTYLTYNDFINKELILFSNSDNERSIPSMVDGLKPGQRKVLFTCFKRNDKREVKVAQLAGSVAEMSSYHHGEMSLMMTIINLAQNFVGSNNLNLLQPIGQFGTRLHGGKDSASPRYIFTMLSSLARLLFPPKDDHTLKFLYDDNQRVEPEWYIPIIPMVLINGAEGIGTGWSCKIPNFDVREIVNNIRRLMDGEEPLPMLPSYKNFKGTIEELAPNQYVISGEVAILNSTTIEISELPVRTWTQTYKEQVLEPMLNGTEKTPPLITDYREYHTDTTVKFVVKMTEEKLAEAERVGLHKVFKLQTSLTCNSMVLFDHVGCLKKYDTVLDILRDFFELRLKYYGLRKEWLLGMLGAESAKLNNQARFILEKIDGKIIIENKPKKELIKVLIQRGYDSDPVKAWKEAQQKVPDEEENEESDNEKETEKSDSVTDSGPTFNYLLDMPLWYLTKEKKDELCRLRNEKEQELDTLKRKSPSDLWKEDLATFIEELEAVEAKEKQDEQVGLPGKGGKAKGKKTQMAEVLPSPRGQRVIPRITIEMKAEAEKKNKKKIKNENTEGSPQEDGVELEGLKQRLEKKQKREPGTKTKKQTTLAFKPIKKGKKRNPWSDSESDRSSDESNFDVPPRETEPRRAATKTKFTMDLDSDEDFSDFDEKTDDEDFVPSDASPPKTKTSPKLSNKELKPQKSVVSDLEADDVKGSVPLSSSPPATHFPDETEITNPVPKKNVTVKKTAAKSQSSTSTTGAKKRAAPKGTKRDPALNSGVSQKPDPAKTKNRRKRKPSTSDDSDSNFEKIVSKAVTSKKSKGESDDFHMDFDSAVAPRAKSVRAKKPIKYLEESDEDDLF
compound,measurement,setting,value
COc1cc2c(O[C@@H]3OC[C@H](O)[C@H](O)[C@H]3O)c3c(c(-c4ccc5c(c4)OCO5)c2cc1OC)C(=O)OC3 [Acutissimalignan A],IC50 toward P-388 cells,[1],0.02 µg/mL
COc1cc2c(OC3OCC(OC)C(OC)C3O)c3c(c(-c4ccc5c(c4)OCO5)c2cc1OC)C(=O)OC3 (centres unmarked) [Cleistanthin A],GI50 toward KB cells,[2],5.6 nM
"COc1cc2c(O[C@@H]3OC[C@H](OC(C)=O)[C@H](OC(C)=O)[C@H]3O)c3c(c(-c4ccc5c(c4)OCO5)c2cc1OC)C(=O)OC3 [Compound 1, 7-O-[(3,4-di-O-acetyl)-α-L-arabinopyranosyl]-4,5-dimethoxy-3′,4′-methylenedioxy-2,7′-cycloligna-7,7′-dieno-9,9′-lactone]",toxicity in treated mice,"[3]; 5.0-20.0 mg/kg ip once daily for 4 days, NCr nu/nu mice",No gross toxicity was observed; also recorded: no signs of toxicity
same,relative HT-29 cell growth in hollow fibers,"[3]; 10.0, 15.0 or 20.0 mg/kg ip once daily for 4 days, compared with 5 mg/kg ip, NCr nu/nu mice",statistically significantly different
same,activity in in vivo hollow fiber assay,[3]; HT-29 cells implanted in NCr nu/nu mice,showed activity
same,caspase-3 activation in HT-29 cells,[4],induced activation of caspase-3
same,cytotoxicity toward CCD-112CoN human normal colon cells (in words),[5],noncytotoxic
same,topo IIα inhibition (in words),[6],did not inhibit DNA topoisomerase IIα activity
"COc1cc2c(O[C@@H]3OC[C@H](O)[C@H](O)[C@H]3O)c3c(c(-c4ccc5c(c4)OCO5)c2cc1OC)C(=O)OC3 [Compound 4, phyllanthusmin C]",cytotoxicity toward CCD-112CoN human normal colon cells (in words),[5],noncytotoxic
"COc1cc2c(O[C@@H]3O[C@H](CO)[C@@H](O)[C@H](O)[C@H]3O)c3c(c(-c4ccc5c(c4)OCO5)c2cc1OC)C(=O)OC3 [Compound 5, cleistanthin B]",cytotoxicity against HT-29 human colon cancer cells (in words),[7],inactive
COc1cc2cc3c(c(-c4ccc5c(c4)OCO5)c2cc1OC)C(=O)CO3 [Justicidin B],cytotoxicity toward SKW-3 cells (in words),[8],cytotoxic
COc1cc2c(O[C@@H]3O[C@H](C)[C@@H](O)[C@H](O)[C@H]3O)c3c(c(-c4ccc5c(c4)OCO5)c2cc1OC)C(=O)OC3 [Patentiflorin A],IC50,[9],3 nM
same,IC50,[10],4 nM
COc1ccc(-c2c3c(c(OC)c4cc5c(cc24)OCO5)COC3=O)cc1OC [chinensinaphthol methyl ether],cytotoxicity (in words),[11],did not show such activity
COc1cc2c(O[C@@H]3O[C@H](CO)[C@@H](O)[C@H](O)[C@H]3O)c3c(c(-c4ccc5c(c4)OCO5)c2cc1OC)C(=O)OC3 [cleistanthin B],"selectivity of cytotoxicity, tumor versus normal cell lines (in words)",[12],showed cytotoxicity toward human tumor cells selectively
COc1cc2c(-c3ccc4c(c3)OCO4)c3c(cc2cc1O)COC3=O [daurinol],formation of open circular and linear DNA from topoisomerase-DNA cleavable intermediate,[13],did not induce the formation of open circular and linear DNA
COc1cc([C@@H]2c3cc4c(cc3[C@@H](O[C@@H]3O[C@@H]5CO[C@@H](C)O[C@H]5[C@H](O)[C@H]3O)[C@H]3COC(=O)[C@H]23)OCO4)cc(OC)c1O [etoposide],HT-29 cell apoptosis induction,[14],induced HT-29 human colon cancer cell apoptosis
same,cytotoxicity against HT-29 human colon cancer cells (in words),[7],inactive
same,caspase-3 activation in HT-29 cells,[4],did not induce caspase-3 activation
COc1cc2c(OC)c3c(c(-c4ccc5c(c4)OCO5)c2cc1OC)C(=O)OC3 [justicidin A],IC50 toward several human cancer cell lines,[11],0.002 to 0.007 µg/mL
same,cytotoxicity (in words),[11],highly cytotoxic
CC(=O)O[C@H]1C(=O)[C@@]2(C)[C@H]([C@H](OC(=O)c3ccccc3)[C@]3(O)C[C@H](OC(=O)[C@H](O)[C@@H](NC(=O)c4ccccc4)c4ccccc4)C(C)=C1C3(C)C)[C@]1(OC(C)=O)CO[C@@H]1C[C@@H]2O [paclitaxel],IC50,"[7]; Homo sapiens, HT-29, read-out: IC50 values toward the HT-29 cells",1 nM
Cleistanthoside A tetraacetate,"IG50 values, cytotoxicity",[15],in the nanomolar range
